From publication PMC6936494 (Proceedings of the National Academy of Sciences of the …, 2019)
“Also recorded” adds a separate entry of the source. Where two headings read alike, the source gives them in different places.

Key:
[1] = biological target: T1, N-terminal domain of LiaX (Enterococcus faecalis, UniProt Q834B6); assay: Microscale thermophoresis with His-tag specific dye, N-terminal domain of LiaX; assay type: binding, Enterococcus faecalis S613
T1 sequence (Q834B6 1-275): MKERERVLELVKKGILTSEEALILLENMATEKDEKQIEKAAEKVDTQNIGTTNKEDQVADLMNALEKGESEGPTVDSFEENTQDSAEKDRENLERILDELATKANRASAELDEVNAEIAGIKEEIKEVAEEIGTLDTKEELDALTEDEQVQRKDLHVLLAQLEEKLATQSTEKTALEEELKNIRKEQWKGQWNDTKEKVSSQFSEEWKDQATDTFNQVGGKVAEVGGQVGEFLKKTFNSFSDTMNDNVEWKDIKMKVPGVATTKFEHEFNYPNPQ

OG1RF and S613 = conditions: including against E. faecalis; ref [23], [24]; cited from earlier work
full length LiaX = biological target: T2, full length LiaX (Enterococcus faecalis, UniProt Q834B6); assay: LL-37 binding by microscale thermophoresis, amine reactive dye, full length LiaX; set-up: species or system Enterococcus faecalis S613
T2 sequence (Q834B6 1-533): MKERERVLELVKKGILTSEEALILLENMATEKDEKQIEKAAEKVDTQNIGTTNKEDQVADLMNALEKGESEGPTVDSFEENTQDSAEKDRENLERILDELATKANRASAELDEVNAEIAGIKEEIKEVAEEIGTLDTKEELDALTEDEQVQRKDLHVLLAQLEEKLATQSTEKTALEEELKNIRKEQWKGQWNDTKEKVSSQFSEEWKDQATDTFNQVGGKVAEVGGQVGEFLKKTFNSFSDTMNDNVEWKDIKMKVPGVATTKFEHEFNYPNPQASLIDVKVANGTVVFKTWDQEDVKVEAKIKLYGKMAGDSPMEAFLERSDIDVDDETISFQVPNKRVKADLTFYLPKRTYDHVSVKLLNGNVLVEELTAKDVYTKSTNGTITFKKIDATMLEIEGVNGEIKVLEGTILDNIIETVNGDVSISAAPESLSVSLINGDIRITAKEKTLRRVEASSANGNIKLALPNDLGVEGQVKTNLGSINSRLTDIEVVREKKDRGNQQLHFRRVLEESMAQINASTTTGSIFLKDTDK
Outline: (§1)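 Recombinant LiaX (full length or N-terminal domain, His/SUMO-tagged) was expressed in E. coli BL-21 and nickel-column purified, then labeled with NT-647. Microscale thermophoresis ran at 25% LED power in 0.1 M phosphate buffer pH 7.4, 0.0027 M KCl, 0.137 M NaCl and 1 mM TCEP, with or without 5% DMSO. Fluorescence changes were recorded across increasing LL-37 variant concentrations to derive Kd.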

N-terminal LiaX = biological target: T3, N-terminal LiaX (Enterococcus faecalis, UniProt Q834B6); assay: LL-37 binding by microscale thermophoresis, amine reactive dye, N-terminal LiaX; set-up: species or system Enterococcus faecalis S613
T3 sequence (Q834B6 1-277): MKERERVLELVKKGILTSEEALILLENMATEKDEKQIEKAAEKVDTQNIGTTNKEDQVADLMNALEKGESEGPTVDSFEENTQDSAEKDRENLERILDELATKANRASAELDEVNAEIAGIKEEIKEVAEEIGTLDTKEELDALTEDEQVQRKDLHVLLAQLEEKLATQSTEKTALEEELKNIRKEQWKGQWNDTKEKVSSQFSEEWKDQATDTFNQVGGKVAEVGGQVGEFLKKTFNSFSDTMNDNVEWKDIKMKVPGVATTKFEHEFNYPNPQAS
Outline: as §1

[2] = biological target: N-terminal domain of LiaX (Enterococcus faecalis); assay: MST
[3] = biological target: N-terminal domain of LiaX (Enterococcus faecalis); assay: MST; remark: listed apart in the source
[4] = tested on: DAP-S E. faecalis strains; assay type: cell-based, Enterococcus faecalis
[5] = tested on: Staphylococcus aureus ATCC29213; assay: DAP MIC by broth microdilution with exogenous LiaX or N-terminal LiaX, S. aureus; assay type: cell-based; conditions: 50 nM exogenous protein
E. faecalis strains = assay: LL-37 killing assay; assay type: cell-based, Enterococcus faecalis; conditions: OG1RFΔliaR; 50 µg/ml LL-37, 2 h
liaFSR and liaXYZ = assay: qRT-PCR for liaFSR and liaXYZ expression; assay type: cell-based, Enterococcus faecalis; conditions: OG1RF
E. faecalis [6] = assay: C. elegans infection assay with exogenous N-terminal LiaX; assay type: in vivo, Enterococcus faecalis; host Caenorhabditis elegans
Outline: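 Recombinant N-terminal LiaX domain (His/SUMO-tagged) was expressed in E. coli BL-21 and nickel-column purified. Synchronized young adult worms (60–90) were infected with E. faecalis on BHI agar plus gentamicin (10 µg/mL). They were then moved to a liquid killing format (20% BHI broth, 80% M9W buffer) containing N-terminal LiaX at 0.1 to 500 nM, held at 25 °C, and deaths scored daily. Results come from 3 independent experiments, with Kaplan–Meier log-rank or 1-way ANOVA analysis.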

E. faecalis [7] = assay: Growth kinetics with LiaX; assay type: cell-based, Enterococcus faecalis; conditions: functional concentrations; 100 nM in BHI, OD600, 24 h

Molecule: SSLLEKGLDGAKKAVGGLGKLGKDAVEDLESVGKGAVHDVKDVLDSVL [DCD-1L]
- binding affinity to N-terminal domain of LiaX ([1]; His-tag specific dye, DCD-1L tested up to 1,000 µM): no detectable binding affinity
- antimicrobial activity (OG1RF and S613): broad-spectrum antimicrobial activity, including against E. faecalis

Molecule: CC[C@H](C)[C@H](NC(=O)[C@H](CCCCN)NC(=O)[C@H](CCC(=O)O)NC(=O)[C@H](CCCCN)NC(=O)[C@H](CO)NC(=O)[C@H](CCCCN)NC(=O)[C@H](CCCNC(=N)N)NC(=O)[C@H](Cc1ccccc1)NC(=O)[C@H](Cc1ccccc1)NC(=O)[C@H](CC(=O)O)NC(=O)CNC(=O)[C@H](CC(C)C)NC(=O)[C@@H](N)CC(C)C)C(=O)NCC(=O)N[C@@H](CCCCN)C(=O)N[C@@H](CCC(=O)O)C(=O)N[C@@H](Cc1ccccc1)C(=O)N[C@@H](CCCCN)C(=O)N[C@@H](CCCNC(=N)N)C(=O)N[C@H](C(=O)N[C@H](C(=O)N[C@@H](CCC(N)=O)C(=O)N[C@@H](CCCNC(=N)N)C(=O)N[C@H](C(=O)N[C@@H](CCCCN)C(=O)N[C@@H](CC(=O)O)C(=O)N[C@@H](Cc1ccccc1)C(=O)N[C@@H](CC(C)C)C(=O)N[C@@H](CCCNC(=N)N)C(=O)N[C@@H](CC(N)=O)C(=O)N[C@@H](CC(C)C)C(=O)N[C@H](C(=O)N1CCC[C@H]1C(=O)N[C@@H](CCCNC(=N)N)C(=O)N[C@H](C(=O)N[C@@H](CCC(=O)O)C(=O)N[C@@H](CO)C(=O)O)[C@@H](C)O)C(C)C)[C@@H](C)CC)C(C)C)[C@@H](C)CC [LL-37]
- Kd (full length LiaX): 8.26 ± 0.28 µM
- Kd (N-terminal LiaX): 10.6 ± 0.43 µM
- Kd [1]: 5.27 ± 1.14 µM

Molecule: human cathelicidin LL-37 (peptide)
- Kd [2]: 5.27 µM
- Kd [3]: 10.6 µM

B1: N-terminal LiaX: purified N-terminal LiaX (residues 1-277; His-tagged variant residues 1-275) (protein)
chain: MKERERVLELVKKGILTSEEALILLENMATEKDEKQIEKAAEKVDTQNIGTTNKEDQVADLMNALEKGESEGPTVDSFEENTQDSAEKDRENLERILDELATKANRASAELDEVNAEIAGIKEEIKEVAEEIGTLDTKEELDALTEDEQVQRKDLHVLLAQLEEKLATQSTEKTALEEELKNIRKEQWKGQWNDTKEKVSSQFSEEWKDQATDTFNQVGGKVAEVGGQVGEFLKKTFNSFSDTMNDNVEWKDIKMKVPGVATTKFEHEFNYPNPQ
modifications: labeled with a RED-tris-NTA his-tag specific dye (NanoTemper); left off: His6, C-terminal, kept
- increase in DAP MIC ([4]; OG1RF, 50 nM exogenous protein): over 8 fold
- protection against DAP ([4]; OG1RF, 1 to 100 nM N-terminal LiaX, up to 200 nM full-length LiaX): high level of protection to OG1RF in a concentration-dependent manner
- protection against DAP ([4]; OG1RFΔliaR, 50 nM exogenous protein): did not protect OG1RFΔliaR against DAP
- increase in DAP MIC ([4]; S613, 50 nM exogenous protein): over 8 fold
- change in DAP MIC [5]: did not change under any condition
- protection from LL-37 killing (E. faecalis strains): did not protect OG1RFΔliaR from LL-37–mediated killing
- transcription of liaFSR and liaXYZ (liaFSR and liaXYZ; 50 nM protein without DAP, vs untreated): no effect on the levels of transcription
- LiaFSR activation relative to DAP alone or DAP with full-length LiaX (liaFSR and liaXYZ; N terminus of LiaX plus DAP): significantly higher and more pronounced
- transcription of liaFSR and liaXYZ (liaFSR and liaXYZ; protein plus subinhibitory DAP, listed as N terminus of LiaX): maximal activation of the LiaFSR cell envelope stress response; also recorded: highly up-regulated
- virulence in C. elegans (E. faecalis [6]; OG1RF and S613, 100 nM purified N-terminal LiaX (Fig. 6), listed as N terminus of LiaX): more virulent; also recorded: increased virulence
- virulence in C. elegans, dose dependence (E. faecalis [6]; OG1RF or S613, 5-100 nM N-terminus LiaX): dose-dependent manner
- virulence in C. elegans (E. faecalis [6]; OG1RFΔliaR and TMΔliaR, exogenous N terminus of LiaX): did not, however, alter the virulence
- effect on growth of E. faecalis (E. faecalis [7]): no impact on the growth
